ChEMBL document CHEMBL4665883, “Development of DHQ-based chemical biology probe to profile cellular targets for HBV” (Bioorg Med Chem Lett, 2020)
Structures can show the parent of a compound that is named as a salt. Activity calls are given as the source filed them. No cut-off for these calls is given here.

Legend:
[1] = test system: Hepatitis B virus; test: Antiviral activity against Hepatitis B virus infected in human HepG2.2.15 cells assessed as reduction in HBV DNA level in cell supernatants incubated for 5 days by real time PCR analysis; type: functional, organism-based; conditions: HepG2.2.15, 120 h
[2] = test system: Hepatitis B virus; test: Antiviral activity against Hepatitis B virus infected in human HepG2.2.15 cells assessed as reduction in HBsAg level in cell supernatants incubated for 5 days by AlphaLisa assay; type: functional, organism-based; conditions: HepG2.2.15, 120 h
[3] = Cytotoxicity against human HepG2.2.15 cells assessed as reduction in cell viability; type: cell-based, HepG2 2.2.15
[4] = biological target: T1, Aldehyde dehydrogenase X, mitochondrial (Homo sapiens) (UniProt P30837); test: Binding affinity to ALDH X in human HePAD38 cells infected with HBV assessed as protein labelling at 20 uM after 1 hr by photoaffinity labelling in-situ fluorescence gel-based LC-MS/MS analysis; type: cell-based
T1 sequence (whole entry): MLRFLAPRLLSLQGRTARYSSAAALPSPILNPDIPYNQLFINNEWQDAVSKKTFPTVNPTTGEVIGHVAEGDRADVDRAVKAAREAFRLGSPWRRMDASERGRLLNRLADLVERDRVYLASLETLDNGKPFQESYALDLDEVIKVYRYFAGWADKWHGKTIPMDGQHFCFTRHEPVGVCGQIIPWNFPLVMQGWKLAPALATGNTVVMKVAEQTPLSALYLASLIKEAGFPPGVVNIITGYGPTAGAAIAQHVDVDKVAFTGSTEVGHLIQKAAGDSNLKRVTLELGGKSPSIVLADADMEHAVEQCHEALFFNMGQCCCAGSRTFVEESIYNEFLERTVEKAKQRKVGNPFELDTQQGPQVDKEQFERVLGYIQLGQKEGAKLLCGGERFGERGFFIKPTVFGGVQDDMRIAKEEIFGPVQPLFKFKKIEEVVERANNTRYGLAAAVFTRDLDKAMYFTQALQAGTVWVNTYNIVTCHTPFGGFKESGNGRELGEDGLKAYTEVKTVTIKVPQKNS
Summary of the method: (§1)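 Live HepAD38 cells incubated 1 h with photoaffinity probe at 20 μM final, then UV-irradiated. Cells were harvested and homogenized in HEPES lysis buffer. Lysates underwent copper-catalysed click conjugation to biotin-Diazo-azide, then large-scale affinity enrichment, with bound proteins identified by LC–MS/MS.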

[5] = biological target: 60 kDa heat shock protein, mitochondrial (Homo sapiens) (UniProt P10809); test: Binding affinity to 60 kDa HSP60 in human HePAD38 cells infected with HBV assessed as protein labelling at 20 uM after 1 hr by photoaffinity labelling in-situ fluorescence gel-based LC-MS/MS analysis; type: cell-based; summary of the method: as §1
Sequence of 60 kDa heat shock protein, mitochondrial (Homo sapiens) (P10809 whole entry): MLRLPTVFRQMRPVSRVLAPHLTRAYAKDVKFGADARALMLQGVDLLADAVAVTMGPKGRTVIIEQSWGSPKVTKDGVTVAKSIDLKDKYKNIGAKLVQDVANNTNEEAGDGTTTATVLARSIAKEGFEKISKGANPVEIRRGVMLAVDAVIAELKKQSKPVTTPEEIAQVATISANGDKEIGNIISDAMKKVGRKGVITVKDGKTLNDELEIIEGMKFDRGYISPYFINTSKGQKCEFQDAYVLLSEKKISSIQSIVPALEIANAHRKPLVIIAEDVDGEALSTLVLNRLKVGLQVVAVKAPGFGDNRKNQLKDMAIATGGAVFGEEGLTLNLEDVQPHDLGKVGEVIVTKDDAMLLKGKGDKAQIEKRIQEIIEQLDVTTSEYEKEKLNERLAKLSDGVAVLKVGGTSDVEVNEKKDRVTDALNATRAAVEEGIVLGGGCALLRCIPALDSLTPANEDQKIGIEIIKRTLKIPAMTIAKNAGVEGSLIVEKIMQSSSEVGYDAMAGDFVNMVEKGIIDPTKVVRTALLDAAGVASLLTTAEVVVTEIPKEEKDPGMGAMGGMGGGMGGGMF

[6] = biological target: T2, Aldehyde dehydrogenase 1A1 (Homo sapiens) (UniProt P00352); test: Binding affinity to RALDH1 in human HePAD38 cells infected with HBV assessed as protein labelling at 20 uM after 1 hr by photoaffinity labelling in-situ fluorescence gel-based LC-MS/MS analysis; type: cell-based; summary of the method: as §1
T2 sequence (whole entry): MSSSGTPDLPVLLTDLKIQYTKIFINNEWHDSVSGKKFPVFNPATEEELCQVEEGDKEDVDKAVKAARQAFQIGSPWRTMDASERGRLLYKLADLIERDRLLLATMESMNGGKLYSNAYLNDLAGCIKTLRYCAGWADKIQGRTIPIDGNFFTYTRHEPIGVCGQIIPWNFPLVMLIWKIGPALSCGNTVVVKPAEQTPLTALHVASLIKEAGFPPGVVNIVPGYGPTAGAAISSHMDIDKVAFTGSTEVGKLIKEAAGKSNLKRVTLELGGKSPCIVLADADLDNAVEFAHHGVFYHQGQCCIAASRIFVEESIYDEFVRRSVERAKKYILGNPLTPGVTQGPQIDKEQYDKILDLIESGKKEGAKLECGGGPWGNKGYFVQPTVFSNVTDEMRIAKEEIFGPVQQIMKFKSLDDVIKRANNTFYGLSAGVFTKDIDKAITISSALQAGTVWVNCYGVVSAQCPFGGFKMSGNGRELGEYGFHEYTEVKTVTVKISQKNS

[7] = biological target: T3, Isocitrate dehydrogenase [NADP], mitochondrial (Homo sapiens) (UniProt P48735); test: Binding affinity to IDH in human HePAD38 cells infected with HBV assessed as protein labelling at 20 uM after 1 hr by photoaffinity labelling in-situ fluorescence gel-based LC-MS/MS analysis; type: cell-based; summary of the method: as §1
T3 sequence (whole entry): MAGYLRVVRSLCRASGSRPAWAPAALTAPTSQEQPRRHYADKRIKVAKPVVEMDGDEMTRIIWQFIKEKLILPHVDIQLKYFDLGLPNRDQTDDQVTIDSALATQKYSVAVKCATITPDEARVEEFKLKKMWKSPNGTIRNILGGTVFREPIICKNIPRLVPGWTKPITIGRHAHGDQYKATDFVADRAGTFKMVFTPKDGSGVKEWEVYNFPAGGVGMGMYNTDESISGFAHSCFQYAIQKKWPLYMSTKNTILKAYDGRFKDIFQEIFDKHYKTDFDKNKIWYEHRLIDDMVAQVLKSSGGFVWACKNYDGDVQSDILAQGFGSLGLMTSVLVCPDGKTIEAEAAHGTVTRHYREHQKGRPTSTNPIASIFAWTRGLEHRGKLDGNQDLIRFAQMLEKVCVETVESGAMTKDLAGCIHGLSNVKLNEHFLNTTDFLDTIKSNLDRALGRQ

[8] = biological target: T4, Heme oxygenase 2 (Homo sapiens) (UniProt P30519); test: Binding affinity to HMOX2 in human HePAD38 cells infected with HBV assessed as protein labelling at 20 uM after 1 hr by photoaffinity labelling in-situ fluorescence gel-based LC-MS/MS analysis; type: cell-based; summary of the method: as §1
T4 sequence (whole entry): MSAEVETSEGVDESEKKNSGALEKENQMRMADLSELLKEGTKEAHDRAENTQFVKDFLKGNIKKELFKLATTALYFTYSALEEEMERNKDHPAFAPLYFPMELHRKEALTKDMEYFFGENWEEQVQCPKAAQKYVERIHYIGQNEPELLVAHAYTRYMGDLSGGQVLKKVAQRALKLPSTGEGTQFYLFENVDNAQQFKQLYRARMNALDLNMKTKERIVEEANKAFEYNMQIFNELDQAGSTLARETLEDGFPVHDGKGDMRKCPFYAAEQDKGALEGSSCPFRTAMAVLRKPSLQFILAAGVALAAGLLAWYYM

[9] = biological target: Poly(rC)-binding protein 1 (Homo sapiens) (UniProt Q15365); test: Binding affinity to PCBP1 in human HePAD38 cells infected with HBV assessed as protein labelling at 20 uM after 1 hr by photoaffinity labelling in-situ fluorescence gel-based LC-MS/MS analysis; type: cell-based; summary of the method: as §1
Sequence of Poly(rC)-binding protein 1 (Homo sapiens) (Q15365 whole entry): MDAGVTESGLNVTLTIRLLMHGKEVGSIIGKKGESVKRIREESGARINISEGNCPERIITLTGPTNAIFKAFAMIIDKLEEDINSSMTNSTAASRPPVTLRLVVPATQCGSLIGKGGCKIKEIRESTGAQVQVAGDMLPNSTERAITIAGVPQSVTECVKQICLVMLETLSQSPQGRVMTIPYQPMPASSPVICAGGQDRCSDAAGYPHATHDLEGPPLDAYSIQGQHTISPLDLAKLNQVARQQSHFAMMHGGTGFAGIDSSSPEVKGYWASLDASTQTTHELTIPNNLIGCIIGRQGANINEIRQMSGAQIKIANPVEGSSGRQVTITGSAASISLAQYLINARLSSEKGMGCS

[10] = biological target: Terminal nucleotidyltransferase 4B (Homo sapiens) (UniProt Q8NDF8); test: Binding affinity to PAPD5 in human HePAD38 cells infected with HBV assessed as protein labelling at 20 uM after 1 hr by photoaffinity labelling in-situ fluorescence gel-based LC-MS/MS analysis; type: cell-based; summary of the method: as §1
Sequence of Terminal nucleotidyltransferase 4B (Homo sapiens) (Q8NDF8 whole entry): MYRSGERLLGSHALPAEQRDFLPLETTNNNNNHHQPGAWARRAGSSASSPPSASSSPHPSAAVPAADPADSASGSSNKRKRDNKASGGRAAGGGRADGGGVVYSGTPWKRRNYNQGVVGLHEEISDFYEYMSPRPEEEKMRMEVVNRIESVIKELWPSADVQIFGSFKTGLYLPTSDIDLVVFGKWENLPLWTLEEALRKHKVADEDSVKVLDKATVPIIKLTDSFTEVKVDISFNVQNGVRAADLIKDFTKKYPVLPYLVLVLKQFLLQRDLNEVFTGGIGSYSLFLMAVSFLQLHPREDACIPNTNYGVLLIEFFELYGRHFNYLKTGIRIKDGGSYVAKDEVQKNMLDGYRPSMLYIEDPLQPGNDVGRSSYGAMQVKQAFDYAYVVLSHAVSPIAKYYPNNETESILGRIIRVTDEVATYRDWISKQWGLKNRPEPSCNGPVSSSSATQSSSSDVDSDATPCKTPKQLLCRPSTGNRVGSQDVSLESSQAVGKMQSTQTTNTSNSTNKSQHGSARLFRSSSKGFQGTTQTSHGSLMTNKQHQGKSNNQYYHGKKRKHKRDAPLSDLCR

[11] = biological target: Terminal nucleotidyltransferase 4A (Homo sapiens) (UniProt Q5XG87); test: Binding affinity to PAPD7 in human HePAD38 cells infected with HBV assessed as protein labelling at 20 uM after 1 hr by photoaffinity labelling in-situ fluorescence gel-based LC-MS/MS analysis; type: cell-based; summary of the method: as §1
Sequence of Terminal nucleotidyltransferase 4A (Homo sapiens) (Q5XG87 whole entry): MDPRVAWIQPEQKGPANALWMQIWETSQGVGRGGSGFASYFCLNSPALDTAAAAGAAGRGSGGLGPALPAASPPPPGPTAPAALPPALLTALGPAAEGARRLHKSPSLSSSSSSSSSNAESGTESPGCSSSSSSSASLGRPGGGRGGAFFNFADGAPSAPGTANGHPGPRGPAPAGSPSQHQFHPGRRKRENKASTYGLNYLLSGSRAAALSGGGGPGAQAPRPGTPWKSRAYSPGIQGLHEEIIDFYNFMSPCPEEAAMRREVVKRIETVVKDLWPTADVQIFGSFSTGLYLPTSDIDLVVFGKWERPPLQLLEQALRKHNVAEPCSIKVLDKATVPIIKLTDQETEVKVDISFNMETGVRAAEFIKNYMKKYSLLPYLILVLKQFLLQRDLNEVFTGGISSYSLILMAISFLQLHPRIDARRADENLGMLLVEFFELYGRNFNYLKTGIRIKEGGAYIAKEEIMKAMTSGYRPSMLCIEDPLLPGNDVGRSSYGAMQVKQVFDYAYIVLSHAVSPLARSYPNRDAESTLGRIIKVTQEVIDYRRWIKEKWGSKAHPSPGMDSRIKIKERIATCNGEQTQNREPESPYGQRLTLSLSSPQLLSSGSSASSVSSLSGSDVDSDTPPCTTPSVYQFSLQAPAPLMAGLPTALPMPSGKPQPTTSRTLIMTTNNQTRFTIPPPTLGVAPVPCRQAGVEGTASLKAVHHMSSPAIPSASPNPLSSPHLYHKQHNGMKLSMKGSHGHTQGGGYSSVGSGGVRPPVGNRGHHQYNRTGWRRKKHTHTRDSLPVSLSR

| Compound | EC50 [1] | EC50 [2] | other results |
| --- | --- | --- | --- |
| COC(=O)c1cc2c(cc1N1CCCC1)CC(C(C)C)n1cc(C(=O)O)c(=O)cc1-2 (stereo not drawn) | 3 nM | 5.7 nM | – |
| COCCCOc1cc2c(cc1OCCOc1ccccc1)-c1cc(=O)c(C(=O)O)cn1C(C(C)C)C2 (stereo not drawn) | 32.5 nM | 154 nM | – |
| COCCCOc1cc2c(cc1OC)-c1cc(=O)c(-c3csc(N)n3)cn1C(C(C)C)C2 (stereo not drawn) | 816 nM | 367 nM | – |
| CC(C)OC(=O)OCOP(=O)(CO[C@H](C)Cn1cnc2c(N)ncnc21)OCOC(=O)OC(C)C [TENOFOVIR DISOPROXIL FUMARATE] | 13.8 nM | > 1000 nM | – |
| COCCCOc1cc2c(cc1C(=O)OC)-c1cc(=O)c(C(=O)O)cn1C(C(C)C)C2 (stereo not drawn) | 6.1 nM | 2.25 nM | – |
| C#CCCC1(CCOc2cc3c(cc2C(=O)OC)-c2cc(=O)c(C(=O)O)cn2[C@@H](C(C)C)C3)N=N1 | 82.2 nM | 305 nM | CC50 [3]: > 150000 nM |
| COCCCOc1cc2c(cc1OC)-c1cc(=O)c(C(=O)O)cn1C(C(C)C)C2 (racemic) | 3 nM | 1.3 nM | – |
| COC(=O)c1cc2c(cc1O)CC(C(C)C)n1cc(C(=O)O)c(=O)cc1-2 (stereo not drawn) | 89.5 nM | 412 nM | – |
| C#CCCC1(CCOc2cc3c(cc2C(=O)OC)-c2cc(=O)c(C(=O)O)cn2[C@H](C(C)C)C3)N=N1 | 3.2 nM | 5.6 nM | CC50 [3]: > 150000 nM; Activity [4]: Active; Activity [5]: Active; Activity [6]: Active; Activity [7]: Active; Activity [8]: Active; Activity [9]: Active; Activity [10]: inactive; Activity [11]: inactive |
